From ChEMBL document CHEMBL4368858, “Search for a 5-CT alternative. In vitro and in vivo evaluation of novel pharmacological tools: 3-(1-alkyl-1H-imidazol-5-yl)-1H-indole-5-carboxamides, low-basicity 5-HT7 receptor agonists” (Medchemcomm, 2018)

Experiments:
[1] = molecular target: T1, 5-hydroxytryptamine receptor 2A (Homo sapiens, UniProt P28223); test: Displacement of [3H]-ketanserin from recombinant human 5HT2A receptor expressed in CHOK1 cells measured after 1 hr by microbeta counting method; format: cell-based
T1 sequence (P28223 whole entry): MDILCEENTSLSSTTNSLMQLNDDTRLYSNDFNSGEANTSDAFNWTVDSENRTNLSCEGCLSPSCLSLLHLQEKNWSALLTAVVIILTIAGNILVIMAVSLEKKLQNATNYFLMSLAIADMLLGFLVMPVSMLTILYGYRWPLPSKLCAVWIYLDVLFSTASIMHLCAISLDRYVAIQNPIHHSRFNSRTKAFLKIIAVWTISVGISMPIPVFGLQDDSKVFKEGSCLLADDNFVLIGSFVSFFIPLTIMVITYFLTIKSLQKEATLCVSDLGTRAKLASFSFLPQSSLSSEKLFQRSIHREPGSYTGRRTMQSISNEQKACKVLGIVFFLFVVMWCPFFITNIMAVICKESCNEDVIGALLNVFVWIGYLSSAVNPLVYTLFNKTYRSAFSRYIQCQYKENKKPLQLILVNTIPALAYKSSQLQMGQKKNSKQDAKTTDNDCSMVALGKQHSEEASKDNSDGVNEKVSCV
Summary of the method: (§1)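 Radioligand displacement on cloned human receptors stably expressed in HEK-293 cells, except 5-HT2A, which was expressed in CHO cells. Radioligands: [3H]-LSD for 5-HT6, [3H]-5-CT for 5-HT7, [3H]-ketanserin for 5-HT2A, [3H]-raclopride for D2.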

[2] = molecular target: T2, 5-hydroxytryptamine receptor 6 (Homo sapiens, UniProt P50406); test: Displacement of [3H]-LSD from recombinant human 5HT6 receptor expressed in HEK293 cells measured after 1 hr by microbeta counting method; format: cell-based; summary of the method: as §1
T2 sequence (P50406 whole entry): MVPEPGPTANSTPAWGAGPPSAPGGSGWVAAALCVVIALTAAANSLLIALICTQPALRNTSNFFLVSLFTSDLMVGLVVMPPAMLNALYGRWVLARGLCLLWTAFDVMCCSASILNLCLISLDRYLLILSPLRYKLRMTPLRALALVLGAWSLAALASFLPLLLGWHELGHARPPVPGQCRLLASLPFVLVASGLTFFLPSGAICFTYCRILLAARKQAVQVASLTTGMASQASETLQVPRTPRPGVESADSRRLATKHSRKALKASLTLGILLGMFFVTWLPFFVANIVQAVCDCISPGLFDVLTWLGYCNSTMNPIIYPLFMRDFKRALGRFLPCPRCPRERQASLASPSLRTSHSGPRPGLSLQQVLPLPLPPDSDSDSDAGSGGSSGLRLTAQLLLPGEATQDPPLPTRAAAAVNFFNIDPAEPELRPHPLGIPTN

D(2) dopamine receptor = D(2) dopamine receptor (Homo sapiens, UniProt P14416); test: Displacement of [3H]-raclopride from recombinant human D2LR receptor expressed in HEK293 cells measured after 1 hr by microbeta counting method; format: cell-based; summary of the method: as §1
D(2) dopamine receptor, sequence (P14416 whole entry): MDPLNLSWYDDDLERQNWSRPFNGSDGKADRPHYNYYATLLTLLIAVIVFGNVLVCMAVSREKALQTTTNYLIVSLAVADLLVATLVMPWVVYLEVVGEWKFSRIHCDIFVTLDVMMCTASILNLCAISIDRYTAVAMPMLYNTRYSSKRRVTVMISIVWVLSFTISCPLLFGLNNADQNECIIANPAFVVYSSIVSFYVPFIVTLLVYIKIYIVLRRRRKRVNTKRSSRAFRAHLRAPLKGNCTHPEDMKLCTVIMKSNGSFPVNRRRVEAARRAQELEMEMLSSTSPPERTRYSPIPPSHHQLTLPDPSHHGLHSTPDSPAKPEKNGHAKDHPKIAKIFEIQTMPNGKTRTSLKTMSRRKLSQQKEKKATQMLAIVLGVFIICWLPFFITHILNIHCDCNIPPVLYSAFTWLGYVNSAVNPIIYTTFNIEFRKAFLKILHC

[3] = molecular target: T1, 5-hydroxytryptamine receptor 2A; test: Displacement of [3H]ketanserin from recombinant human 5-HT2A receptor expressed in cell membrane after 1.5 hrs by scintillation counting analysis; format: cell membranes
Summary of the method: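 Cloned human 5-HT2A receptor stably expressed in CHO cells; displacement of [3H]-ketanserin.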

[4] = molecular target: 5-hydroxytryptamine receptor 5A (Homo sapiens, UniProt P47898); test: Displacement of [3H]LSD from human recombinant 5-HT5A receptor expressed in cell membrane after 1.5 hrs by scintillation counting analysis; format: cell membranes
5-hydroxytryptamine receptor 5A, sequence (P47898 whole entry): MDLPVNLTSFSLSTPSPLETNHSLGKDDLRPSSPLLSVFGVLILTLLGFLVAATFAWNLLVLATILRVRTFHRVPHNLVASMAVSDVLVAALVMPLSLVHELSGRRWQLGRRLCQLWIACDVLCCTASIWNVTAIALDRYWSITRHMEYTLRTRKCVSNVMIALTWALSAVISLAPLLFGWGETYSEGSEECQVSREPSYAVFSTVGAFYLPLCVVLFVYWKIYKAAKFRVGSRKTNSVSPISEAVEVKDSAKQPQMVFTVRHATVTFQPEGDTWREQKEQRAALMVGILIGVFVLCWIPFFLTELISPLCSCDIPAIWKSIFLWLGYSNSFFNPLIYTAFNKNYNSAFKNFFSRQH

[5] = molecular target: T2, 5-hydroxytryptamine receptor 6; test: Displacement of [3H]LSD from human recombinant 5-HT6 receptor expressed in cell membrane after 1.5 hrs by scintillation counting analysis; format: cell membranes
Summary of the method: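 Cloned human 5-HT6 receptor stably expressed in HEK-293 cells; displacement of [3H]-LSD.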

[6] = Permeability of the compound by PAMPA; format: ADME; details: read-out: permeability
Summary of the method: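 Passive permeability measured on a pre-coated PAMPA plate system. Concentrations were quantified against calibration curves made by capillary electrophoresis with diode-array detection. The permeability coefficient Pe is reported in 10^-6 cm s^-1 as mean ± SD of triplicates.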

P-glycoprotein (ABCB1) = P-glycoprotein (ABCB1) (Homo sapiens, UniProt P08183); test: Inhibition of recombinant human membrane bound Pgp assessed as basal ATP consumption at 100 uM after 40 mins by Pgp-Glo luminescence assay relative to control; parameters: scale not given: the % may be the effect or the level left; details: read-out: Activity
P-glycoprotein (ABCB1), sequence (P08183 whole entry): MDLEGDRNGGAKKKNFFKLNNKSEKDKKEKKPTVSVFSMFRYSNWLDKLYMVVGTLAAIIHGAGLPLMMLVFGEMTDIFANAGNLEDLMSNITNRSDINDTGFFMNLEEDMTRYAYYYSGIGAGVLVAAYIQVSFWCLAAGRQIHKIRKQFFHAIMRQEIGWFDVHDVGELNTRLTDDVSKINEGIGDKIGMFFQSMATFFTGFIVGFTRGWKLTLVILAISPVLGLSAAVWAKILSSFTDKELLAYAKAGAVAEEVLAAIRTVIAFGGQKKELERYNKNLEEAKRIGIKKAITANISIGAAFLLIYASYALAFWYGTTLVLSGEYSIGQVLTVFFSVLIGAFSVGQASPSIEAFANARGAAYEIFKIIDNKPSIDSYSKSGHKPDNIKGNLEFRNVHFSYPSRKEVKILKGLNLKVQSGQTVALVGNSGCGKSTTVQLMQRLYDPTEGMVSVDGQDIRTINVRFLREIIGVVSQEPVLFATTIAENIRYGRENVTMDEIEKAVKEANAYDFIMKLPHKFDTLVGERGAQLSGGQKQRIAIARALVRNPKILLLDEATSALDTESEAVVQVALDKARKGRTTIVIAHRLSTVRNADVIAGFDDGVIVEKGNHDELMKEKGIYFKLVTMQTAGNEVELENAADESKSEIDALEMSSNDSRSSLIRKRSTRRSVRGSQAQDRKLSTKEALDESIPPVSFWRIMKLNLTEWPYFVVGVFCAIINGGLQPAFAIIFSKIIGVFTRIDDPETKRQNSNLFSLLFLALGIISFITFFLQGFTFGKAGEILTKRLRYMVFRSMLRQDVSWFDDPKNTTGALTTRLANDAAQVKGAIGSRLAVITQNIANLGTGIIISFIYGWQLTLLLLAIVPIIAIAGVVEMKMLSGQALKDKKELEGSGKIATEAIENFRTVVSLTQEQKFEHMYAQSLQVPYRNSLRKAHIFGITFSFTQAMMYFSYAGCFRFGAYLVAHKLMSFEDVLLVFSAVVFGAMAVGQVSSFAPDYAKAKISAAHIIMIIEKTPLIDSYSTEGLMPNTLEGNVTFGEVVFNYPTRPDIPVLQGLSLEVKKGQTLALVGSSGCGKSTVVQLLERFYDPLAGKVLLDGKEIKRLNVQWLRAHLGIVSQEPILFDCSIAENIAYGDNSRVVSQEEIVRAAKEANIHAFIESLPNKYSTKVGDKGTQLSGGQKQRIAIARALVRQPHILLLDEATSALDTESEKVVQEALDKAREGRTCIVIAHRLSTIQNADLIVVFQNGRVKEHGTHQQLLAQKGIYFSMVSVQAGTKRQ
Summary of the method: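 Pgp-Glo luminescence assay measuring Pgp ATP consumption. Compounds incubated with Pgp membranes at 100 μM for 40 min at 37 °C in triplicate. Na3VO4 (100 μM) used as reference inhibitor and verapamil (200 μM) as stimulator; basal activity taken as the vanadate-versus-untreated signal difference.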

[7] = Drug metabolism in human liver microsomes measured after 120 mins in presence of NADPH generating system by UPLC analysis; format: ADME, Microsome
Summary of the method: (§2)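 Incubation with human, rat or mouse liver microsomes for 120 min at 37 °C with an NADPH regeneration system. Reaction mixtures analysed by UPLC for metabolites and % substrate metabolized.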

[8] = Drug metabolism in rat liver microsomes measured after 120 mins in presence of NADPH generating system by UPLC analysis; format: ADME, Microsome; summary of the method: as §2
[9] = Drug metabolism in mouse liver microsomes measured after 120 mins in presence of NADPH generating system by UPLC analysis; format: ADME, Microsome; details: read-out: Drug metabolism; summary of the method: as §2
[10] = Retention time of the compound in rat liver microsomes in presence of NADPH generating system by UPLC analysis; format: ADME, Microsome
Summary of the method: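 Incubated with rat liver microsomes plus an NADPH regeneration system for 120 min at 37 °C. Reaction mixtures were analysed by UPLC to detect metabolites and their retention times.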

CYP3A4 = CYP3A4 (Homo sapiens, UniProt P08684); test: Inhibition of CYP3A4 (unknown origin) assessed as residual activity at 10 uM using beetle D-luciferin as substrate by CYP450-Glo assay relative to control; format: ADME; details: CYP3A4 enzyme (unknown origin), probe beetle D-luciferin, read-out: Activity
CYP3A4, sequence (P08684 whole entry, canonical isoform): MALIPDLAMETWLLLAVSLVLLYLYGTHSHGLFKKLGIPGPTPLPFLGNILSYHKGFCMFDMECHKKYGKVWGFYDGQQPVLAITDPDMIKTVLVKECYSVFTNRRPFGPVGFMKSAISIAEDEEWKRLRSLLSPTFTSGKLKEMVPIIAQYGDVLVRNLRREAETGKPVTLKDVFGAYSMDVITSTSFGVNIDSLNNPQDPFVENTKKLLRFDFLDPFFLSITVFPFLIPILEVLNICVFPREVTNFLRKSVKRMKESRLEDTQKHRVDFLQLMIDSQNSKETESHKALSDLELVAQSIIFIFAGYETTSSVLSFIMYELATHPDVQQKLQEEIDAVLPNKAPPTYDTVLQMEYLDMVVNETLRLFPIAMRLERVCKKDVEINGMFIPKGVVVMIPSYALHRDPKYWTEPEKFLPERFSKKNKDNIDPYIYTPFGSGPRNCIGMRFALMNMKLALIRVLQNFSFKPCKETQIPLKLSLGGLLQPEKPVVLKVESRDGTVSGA
Summary of the method: (§3)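 Luminescent P450-Glo assays for CYP3A4, CYP2D6 and CYP2C9 run per the kit protocol. Triplicate wells, final concentrations 0.01–25 μM, same across all three isoforms. Activity given as % of control.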

CYP2D6 = CYP2D6 (Homo sapiens, UniProt P10635); test: Inhibition of CYP2D6 (unknown origin) assessed as residual activity at 10 uM using beetle D-luciferin as substrate by CYP450-Glo assay relative to control; format: ADME; details: CYP2D6 enzyme (unknown origin), probe beetle D-luciferin, read-out: Activity; summary of the method: as §3
CYP2D6, sequence (P10635 whole entry): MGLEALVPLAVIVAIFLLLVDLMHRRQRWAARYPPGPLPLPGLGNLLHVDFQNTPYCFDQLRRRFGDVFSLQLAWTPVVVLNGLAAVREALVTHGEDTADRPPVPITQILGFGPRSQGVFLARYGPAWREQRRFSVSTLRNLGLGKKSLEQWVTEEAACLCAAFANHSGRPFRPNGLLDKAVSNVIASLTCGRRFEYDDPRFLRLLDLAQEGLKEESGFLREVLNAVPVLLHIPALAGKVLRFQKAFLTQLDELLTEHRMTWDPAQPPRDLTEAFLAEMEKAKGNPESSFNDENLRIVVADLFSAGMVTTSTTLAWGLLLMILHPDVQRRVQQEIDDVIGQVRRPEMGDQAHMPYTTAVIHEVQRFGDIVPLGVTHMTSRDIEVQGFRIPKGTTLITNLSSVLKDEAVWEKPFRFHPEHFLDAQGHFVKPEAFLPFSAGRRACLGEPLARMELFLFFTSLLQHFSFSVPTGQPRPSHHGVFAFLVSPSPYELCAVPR

CYP2C9 = CYP2C9 (Homo sapiens, UniProt P11712); test: Inhibition of CYP2C9 (unknown origin) assessed as residual activity at 25 uM using beetle D-luciferin as substrate by CYP450-Glo assay relative to control; format: ADME; details: CYP2C9 enzyme (unknown origin), probe beetle D-luciferin, read-out: Activity; summary of the method: as §3
CYP2C9, sequence (P11712 whole entry): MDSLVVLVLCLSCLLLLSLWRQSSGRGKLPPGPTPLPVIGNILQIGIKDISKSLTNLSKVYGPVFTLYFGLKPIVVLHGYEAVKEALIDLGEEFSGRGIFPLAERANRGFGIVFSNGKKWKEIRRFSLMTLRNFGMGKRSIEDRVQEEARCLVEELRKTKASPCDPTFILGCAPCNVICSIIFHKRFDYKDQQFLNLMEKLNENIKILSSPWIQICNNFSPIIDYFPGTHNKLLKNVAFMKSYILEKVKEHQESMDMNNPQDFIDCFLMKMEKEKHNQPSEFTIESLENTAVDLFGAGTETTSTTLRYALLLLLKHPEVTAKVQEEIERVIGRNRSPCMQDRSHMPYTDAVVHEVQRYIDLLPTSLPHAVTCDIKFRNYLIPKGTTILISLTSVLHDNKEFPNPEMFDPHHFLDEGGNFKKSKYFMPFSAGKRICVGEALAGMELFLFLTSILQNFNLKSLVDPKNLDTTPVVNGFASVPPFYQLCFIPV

[11] = Mutagenicity in Salmonella typhimurium TA100 assessed as revertant colonies at 10 uM by Ames test; format: toxicity; details: salmonella enterica subsp. enterica serovar typhimurium
Summary of the method: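 Ames microplate fluctuation assay with S. typhimurium TA100 in 384-well format, run in triplicate. Medium control baseline defined as mean revertants in growth medium + 1% DMSO plus one SD. Positive wells counted; a 2-fold increase over baseline flagged as a mutagen alert.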

[12] = molecular target: T3, 5-hydroxytryptamine receptor 1A (Homo sapiens, UniProt P08908); test: Displacement of [3H]-8-OH-DPAT from recombinant human 5HT1A receptor expressed in HEK293 cells measured after 1 hr by microbeta counting method; format: cell-based
T3 sequence (P08908 whole entry): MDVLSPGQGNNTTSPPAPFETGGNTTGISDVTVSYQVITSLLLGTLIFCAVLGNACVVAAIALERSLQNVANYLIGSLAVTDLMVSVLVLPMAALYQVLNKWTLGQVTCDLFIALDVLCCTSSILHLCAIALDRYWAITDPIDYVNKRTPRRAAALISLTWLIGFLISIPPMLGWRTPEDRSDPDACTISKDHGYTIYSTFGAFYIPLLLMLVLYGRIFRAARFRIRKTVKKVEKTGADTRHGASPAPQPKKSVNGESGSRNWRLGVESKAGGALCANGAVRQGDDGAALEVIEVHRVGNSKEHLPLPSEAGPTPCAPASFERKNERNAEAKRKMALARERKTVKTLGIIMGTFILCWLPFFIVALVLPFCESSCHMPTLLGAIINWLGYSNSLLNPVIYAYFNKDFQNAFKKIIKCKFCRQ
Summary of the method: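 Cloned human 5-HT1A receptor stably expressed in HEK-293 cells; displacement of [3H]-8-OH-DPAT.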

[13] = molecular target: 5-hydroxytryptamine receptor 7 (Homo sapiens, UniProt P34969); test: Displacement of [3H]-5-CT from recombinant human 5HT7b receptor expressed in HEK293 cells measured after 1 hr by microbeta counting method; format: cell-based; summary of the method: as §1
5-hydroxytryptamine receptor 7, sequence (P34969 whole entry): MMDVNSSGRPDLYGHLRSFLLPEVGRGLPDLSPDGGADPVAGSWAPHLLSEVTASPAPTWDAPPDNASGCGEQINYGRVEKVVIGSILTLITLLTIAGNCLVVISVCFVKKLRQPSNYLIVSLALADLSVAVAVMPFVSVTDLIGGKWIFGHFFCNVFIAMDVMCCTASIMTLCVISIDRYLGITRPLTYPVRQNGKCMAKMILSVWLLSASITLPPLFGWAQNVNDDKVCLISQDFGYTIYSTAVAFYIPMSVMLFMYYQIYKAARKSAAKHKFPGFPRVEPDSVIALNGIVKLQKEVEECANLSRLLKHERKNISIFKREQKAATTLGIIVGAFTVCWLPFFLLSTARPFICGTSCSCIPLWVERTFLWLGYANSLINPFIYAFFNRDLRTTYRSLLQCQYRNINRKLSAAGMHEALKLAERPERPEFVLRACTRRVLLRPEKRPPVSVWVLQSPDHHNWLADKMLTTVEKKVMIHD

Homo sapiens = species: Homo sapiens; test: Selectivity ratio of Ki for displacement of [3H]-8-OH-DPAT from recombinant human 5HT1A receptor expressed in HEK293 cell membranes to Ki for displacement of [3H]-5-CT from recombinant human 5HT7b receptor expressed in HEK293 cell membranes
Cytochrome P450 3A4 = Cytochrome P450 3A4 (Homo sapiens, UniProt P08684); test: Inhibition of CYP3A4 (unknown origin) using beetle D-luciferin as substrate by CYP450-Glo assay; format: ADME
Cytochrome P450 2D6 = Cytochrome P450 2D6 (Homo sapiens, UniProt P10635); test: Inhibition of CYP2D6 (unknown origin) using beetle D-luciferin as substrate by CYP450-Glo assay; format: ADME
Cytochrome P450 2D6, sequence (P10635 whole entry): as the sequence (P10635 whole entry) above

[14] = liver microsomes, read-out: Drug metabolism

Row | Structure (SMILES) | Ki [1] | Ki [2] | Ki (D(2) dopamine receptor) | activity at 40 min, 100 µM (P-glycoprotein (ABCB1)) | metabolised at 2 h [9] | activity at 10 µM (CYP3A4) | activity at 10 µM (CYP2D6) | activity at 25 µM (CYP2C9) | Activity [11] | Ki [12] | Ki [13] | further results
1 | CCn1cncc1-c1c[nH]c2ccc(I)cc12 | > 10 µM | 1.67 µM | 4.85 µM | – | – | – | – | – | – | – | – | –
2 | c1ccc(-c2ccccc2N2CCNCC2)cc1 | – | – | – | – | – | – | – | – | – | – | – | Ki [3]: 1.19 µM; Ki [4]: 0.076 µM; Ki [5]: 0.596 µM
3 | NCCc1c[nH]c2ccc(C(N)=O)cc12 | – | – | – | 26.3% | 2% | 95.7% | 108% | 78.7% | 4 | – | – | Papp [6]: 3.54 ×10⁻⁶ cm/s; metabolised at 2 h [7, 14]: 26%; metabolised at 2 h [8, 14]: 20%; Retention_time [10]: 1.62 min
4 | Cn1cncc1-c1c[nH]c2ccc(C(N)=O)cc12 | > 10 µM | 6.91 µM | 5.56 µM | 60% | 9% | 29.4% | 55% | 37.2% | 12.3 | 0.22 µM | 0.006 µM | Ratio Ki (Homo sapiens): 37; Drug metabolism ([7]; microsomes, 2 h): Metabolite_Notdetected; Drug metabolism ([8]; microsomes, 2 h): Metabolite_Notdetected; IC50 (Cytochrome P450 3A4): 3.53 µM; IC50 (Cytochrome P450 2D6): 27.6 µM
5 | CCn1cncc1-c1c[nH]c2ccc(S(N)(=O)=O)cc12 | > 10 µM | 7.27 µM | > 10 µM | – | – | – | – | – | – | > 10 µM | 6.42 µM | –
